{"data": "Experimental data from different studies", "note": "Compare with care: the assays were run in different laboratories."}
{"Structure (SMILES)": "COC(=O)c1cc(-c2cccc(NC(=O)Nc3ccc(Cl)cc3Cl)c2)on1", "target or system": "Mycobacteroides abscessus", "test": "microbial growth, broth dilution", "system": "ATCC19977", "setting": "48 h", "endpoint": "MIC", "result": "> 64 µg/mL"}
{"Structure (SMILES)": "COCCOCOc1cc(O)c(-c2cc(-c3ccc(C(=O)O)cc3)n(-c3ccccc3)n2)cc1C12CC3CC(CC(C3)C1)C2", "target or system": "Jurkat", "test": "cell growth or viability, ATP luminescence", "setting": "24 h", "endpoint": "IC50", "result": "2.54 µM"}
{"Structure (SMILES)": "N.N.[Cl][Pt][Cl]", "target or system": "PLC", "test": "cell growth or viability", "setting": "24 h", "endpoint": "IC50", "result": "63.9 µM"}
{"Structure (SMILES)": "COC(=O)c1cc(-c2cccc(NC(=S)Nc3ccc(C#N)cc3)c2)on1", "target or system": "Mycobacteroides abscessus", "test": "microbial growth, broth dilution", "system": "ATCC19977", "setting": "48 h", "endpoint": "MIC", "result": "> 64 µg/mL"}
{"Structure (SMILES)": "[H]/N=C(/N)N[C@H]1[C@H](O)[C@@H](O)[C@H](O[C@@H]2O[C@@H](C)[C@](O)(C=O)[C@H]2O[C@@H]2O[C@@H](CO)[C@H](O)[C@@H](O)[C@@H]2NC)[C@@H](N/C(N)=N\\[H])[C@@H]1O", "target or system": "Mycobacteroides abscessus", "test": "microbial growth", "system": "ATCC19977", "endpoint": "MIC", "result": "50 µg/mL"}
{"Structure (SMILES)": "Cn1cnc(Cn2c(=O)[nH]/c(=N\\c3cc4cn(C)nc4cc3Cl)n(Cc3cc(F)c(F)cc3F)c2=O)n1", "target or system": "Alphacoronavirus 1", "test": "viral replication, inhibitor, qPCR", "system": "CRFK", "endpoint": "EC50", "result": "~50 µM"}
{"Structure (SMILES)": "CCC1(c2ccc(N)cc2)CCC(=O)NC1=O (stereo not shown)", "target or system": "DU-145", "test": "cell growth or viability, CCK-8", "setting": "48 h", "endpoint": "IC50", "result": "> 50 µM"}
{"Structure (SMILES)": "O=C(O)c1cn(C2CC2)c2cc(N3CCNCC3)c(F)cc2c1=O", "target or system": "Mycolicibacterium vaccae", "test": "microbial growth", "system": "IMET10670", "setting": "5 µg/mL", "endpoint": "inhibition zone", "result": "41 mm"}
{"Structure (SMILES)": "COC(=O)c1cc(-c2cccc(NC(=O)Nc3cccc(Cl)c3)c2)on1", "target or system": "Mycobacteroides abscessus", "test": "microbial growth, broth dilution", "system": "ATCC19977", "setting": "48 h", "endpoint": "MIC", "result": "> 64 µg/mL"}
{"Structure (SMILES)": "CO[C@H]1/C=C/O[C@@]2(C)Oc3c(C)c(O)c4c(O)c(c(/C=N/N5CCN(C)CC5)c(O)c4c3C2=O)NC(=O)/C(C)=C\\C=C\\[C@H](C)[C@H](O)[C@@H](C)[C@@H](O)[C@@H](C)[C@H](OC(C)=O)[C@@H]1C", "target or system": "Mycobacteroides abscessus", "test": "microbial growth", "system": "ATCC19977", "endpoint": "MIC", "result": "25 to 100 µg/mL"}
{"Structure (SMILES)": "COc1c2c(cc3c1OCO3)[C@]13C=C[C@H](OC)C[C@@H]1[N@](C2)C[C@H]3OC(=O)c1ccc2ccccc2c1", "target or system": "MOLT-4", "test": "cell growth or viability, WST-1", "endpoint": "IC50", "result": "> 10 µM"}
{"Structure (SMILES)": "CN(C(=O)/C=C/c1ccoc1)[C@@H]1CC[C@@]2(O)[C@H]3Cc4ccc(O)c5c4[C@@]2(CCN3CC2CC2)[C@H]1O5", "test": "thermal pain", "system": "mouse", "setting": "subcutaneous", "endpoint": "ED50", "result": "0.046 mg/kg"}
{"Structure (SMILES)": "COCCOCOc1cc(OCc2cc(F)cc(F)c2)c(C(=O)/C=C/c2ccc(C(=O)O)cc2)cc1C12CC3CC(CC(C3)C1)C2", "target or system": "Jurkat", "test": "cell growth or viability, ATP luminescence", "setting": "24 h", "endpoint": "IC50", "result": "0.93 µM"}
